Our source for the Concentration values is ChEMBL document CHEMBL1123216, “Sustained brain-specific delivery of estradiol causes long-term suppression of luteinizing hormone secretion” (J Med Chem, 1986).

Each structure is given as a SMILES string. Where only a bound is given, the exact number is not on record here.

Common to all, as to assay type: functional, organism-based
Experiment [1] relates to Rattus norvegicus. The experiment is described as follows: Serum concentration of LH 24 days after intravenous administration in Orchidectomized rats. Put shortly:
(§1)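 Male rats given a single iv dose (2.1 or 3.0 mg/kg, dimethyl sulfoxide vehicle at 0.5 mL/kg) 2 weeks after orchidectomy. At 12, 18 or 24 days they were killed by decapitation and serum LH was measured by radioimmunoassay, expressed against reference preparation LH-RP-2. Samples assayed in duplicate; mean ± SEM, 6–7 animals per group.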

In experiment [2] the test system is Rattus norvegicus. Kind of experiment: Serum concentration of LH 12 days after intravenous administration in Orchidectomized rats. Put shortly:
as §1

Experiment [3] relates to Rattus norvegicus. Kind of experiment: Serum concentration of estradiol 12 days after intravenous administration in Orchidectomized rats. Put shortly:
(§2)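 Male rats were orchidectomized and 2 weeks later given a single iv dose (2.1 or 3.0 mg/kg, dimethyl sulfoxide vehicle). After decapitation at 12, 18 or 24 days, serum estradiol was measured by a published radioimmunoassay in modified form, in duplicate. Assay sensitivity limit was 20 pg/mL. Values are mean ± SEM, with the number of samples below the limit given per group.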

Experiment [4] deals with Rattus norvegicus. Kind of experiment: Serum concentration of estradiol 24 days after intravenous administration in Orchidectomized rats. In a few lines:
as §2

Experiment [5] has as its system Rattus norvegicus. The experiment is described as follows: Serum concentration of LH 18 days after intravenous administration in Orchidectomized rats. Put shortly: as §1
Experiment [6] relates to Rattus norvegicus. The experiment is described as follows: Serum concentration of estradiol 18 days after intravenous administration in Orchidectomized rats. In a few lines: as §2

With `CN1C=CCC(C(=O)O[C@H]2CC[C@H]3[C@@H]4CCc5cc(O)ccc5[C@H]4CC[C@]23C)=C1`, the Concentration in experiment [1] is 2.9 ng/mL; in experiment [2], 0.8 ng/mL; in experiment [3], 0.0259 ng/mL; in experiment [4], 0.0241 ng/mL; in experiment [5] it was 1.7 ng/mL; in experiment [6], below 0.02 ng/mL.

For the molecule `C[S+](C)[O-]`, the Concentration is 8.6 ng/mL in experiment [1]; 6.8 ng/mL in experiment [2]; 0.0275 ng/mL in experiment [3]; 0.0244 ng/mL in experiment [4]; 12.4 ng/mL in experiment [5]; below 0.02 ng/mL in experiment [6].

In the case of `C[C@]12CC[C@@H]3c4ccc(O)cc4CC[C@H]3[C@@H]1CC[C@@H]2O`, the Concentration is 11.6 ng/mL in experiment [1]; 12.9 ng/mL in experiment [2]; 0.0293 ng/mL in experiment [3]; 0.0312 ng/mL in experiment [4]; 12.1 ng/mL in experiment [5]; below 0.02 ng/mL in experiment [6].
